Screening results: PubChem, several laboratories
A selection: hits, their analogues and other compounds. The true share with any hit is near 1.5%.
STAT3 inh: reduces IL-6 driven STAT3 reporter signal; actives 0.89% (n = 190,000); AID 862; inhibition, % at 5.5 µM; U3A cells, IL-6 STAT3-luciferase reporter, luminescence; host cell line lacks STAT1;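 active = inhibition above the mean inhibition across all screened compounds plus 3 SD, cut at about 44% in these data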;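 also: 0% = DMSO only wells and 100% = 100 µM nifuroxazide control wells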
PPC-1+TRAIL kill: compounds killing PPC-1 cancer cells with TRAIL present (potentiator screen, no TRAIL-free arm); AID 1443; cell killing (% activity), % at 4 µM or 5 µM; PPC-1 cells + TRAIL, ATPLite viability luminescence; actives 0.41% (n = 220,000);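 active = cell killing above 50% in the first pass at 4 µM, then a duplicate retest at 5 µM averaging 50% or more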;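 also: plate controls were cells with TRAIL plus DMSO for no effect and medium-only wells lacking cells for full effect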
Platelet DG rel: modulates dense granule release in human platelets; human platelet-rich plasma, SFLLRN dense granule ATP release, luminescence; inhibition, %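 (compounds screened at 7.5 µM in platelet-rich plasma)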; actives 0.22% (n = 300,000); AID 1663;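 active = mean replicate score, as percent of positive control, at or above 50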
Lipid droplet: modulators of hepatic lipid droplet formation. AML12 mouse hepatocytes, oleate lipid droplets, BODIPY imaging. inhibition, % at 6.5 µM. actives 0.4% (n = 240,000);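 active = lipid droplet intensity inhibited by at least 50%, with more than 500 cells counted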
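Test system: AML12 hepatocytes (mouse); reagent: oleate loading, 100 µM; dosing: one dose, 6.5 µM compound; incubation: overnight exposure; signal: fluorescence imaging, 20x objective, two fields per well; read-out basis: % inhibition of corrected integrated BODIPY droplet signal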
H9c2 TAG inh: inhibitors of triacylglycerol accumulation. H9c2 cells, Nile Red lipid (TAG) fluorescence; cells loaded with 200 µM oleic acid. inhibition, % at 12.5 µM. actives 0.66% (n = 230,000). AID 651582;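 active = pattern-corrected inhibition of lipid staining of at least 50% with the nuclear-stain viability signal not falling by more than 50%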;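 also: 0% = DMSO wells and 100% = triacsin C control wells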
STAT1 inh: STAT1 signaling inhibition. NIH 3T3 STAT1-luciferase reporter, IFN-gamma, luminescence. inhibition, % at 5.5 µM. actives 0.35% (n = 200,000);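 active = inhibition above a set limit, the mean inhibition across all tested compounds plus 3 SD, cut at about 34% in these data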;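 also: 0% = IFN-gamma with DMSO and 100% = IFN-gamma with 300 µM nifuroxazide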
TAG conf: triacylglycerol accumulation inhibition, confirmation | AID 651629 | actives 71% (n = 990) | shares compounds with H9c2 TAG inh | inhibition, % at 12.5 µM | H9c2 lipid accumulation, Nile Red fluorescence; cells loaded with 200 µM oleic acid;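 active = mean inhibition across replicates of 40% or more; inactive = mean inhibition below 40%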;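 also: plate controls were DMSO only wells for no effect and Triacsin C treated wells for full effect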
* hit, by the source's call; ? = inconclusive; nt = no result shown.

SMILES	STAT3 inh	PPC-1+TRAIL kill	Platelet DG rel	Lipid droplet	H9c2 TAG inh	STAT1 inh	TAG conf
O=C(Nc1nnc([C@H]2C[C@H](O)[C@@H](CO)O2)s1)c1ccc(Oc2ccccc2)cc1	nt	nt	nt	nt	4	nt	nt
COc1ccc(NS(=O)(=O)c2cccc(C(=O)N/N=C/c3cn(-c4ccccc4)nc3-c3ccccc3)c2)cc1	nt	38	4	8	60*	nt	62*
COc1ccc([C@H]2CC(=O)C=C(c3ccc(OC)cc3OC)C2)cc1	nt	nt	nt	nt	52*	nt	81*
Cc1cc2c(cc1C)CSC(c1ccccc1O)SC2	0	38	3	19	54*	4	23
CCOc1ccc(CN(C)C(=O)CCl)cc1	10	28	-1	9	58*	15	80*
O=C(CCC1CCCCC1)NCCN1C2=NC[C@H](Cc3ccccc3)N2C[C@H]1Cc1ccc(O)cc1	nt	12	-8	-12	nt	-3	nt
CCC(=O)Nc1nonc1-c1nc2ccccc2n1Cc1ccccc1	-8	16	6	-15	-30	-18	nt
CC(=O)Nc1ccc(-c2ccnc3c2CC(C(=O)NCc2cccc(Cl)c2)O3)cc1 (stereo unspecified)	nt	nt	nt	nt	58*	nt	63*
C[C@@H]1CN([C@H](C)CO)C(=O)CCCn2nncc2CO[C@@H]1CN(C)S(=O)(=O)c1ccc(C#N)cc1	nt	nt	nt	nt	12	nt	nt
O=C(c1cnc(Cc2c[nH]c3ccccc23)c(I)c1)N1CCOCC1	nt	nt	nt	nt	-16	nt	nt
Cc1nc(C(F)(F)F)ccc1C(=O)N1CCC1(C)C(=O)Nc1ccc2c(c1)OCO2 (stereo unspecified)	nt	nt	nt	nt	7	nt	nt
O=C(Nc1ccc(/C=C/c2nc3ccccc3o2)cc1)c1c(F)cccc1F	19	32	-14	44	54*	-82	55*
O=[N+]([O-])c1ccccc1N/N=C/c1ccccc1	nt	nt	-10	27	nt	nt	nt
CN(C)c1ccc(CN2CCC(C(=O)NC(c3ccc(F)cc3)c3ccc4ccccc4n3)CC2)cc1 (stereo unspecified)	nt	nt	nt	nt	56*	nt	38
CCOC(=O)C(=CNc1cc(C)ccc1[N+](=O)[O-])C(=O)OCC	nt	1	7	8	-2	nt	nt
CCCN1C(=O)/C(=C\C=C2/Sc3ccccc3N2CC)SC1=S	11	nt	5	21	nt	-1	nt
CCNC(=O)C1CCCN(C(=O)c2ccccc2F)CC1 (stereo unspecified)	nt	nt	nt	nt	2	nt	nt
Cc1cc2c(cc1C)CSC(c1ccc3ccccc3c1O)SC2	-61	22	4	8	0	-2	nt
COc1ccccc1S(=O)(=O)N(C)C[C@@H]1OCc2cnnn2CCCC(=O)N([C@@H](C)CO)C[C@@H]1C	nt	nt	nt	nt	-3	nt	nt
CCCCN(C(=O)c1ccc(N2C(=O)c3ccccc3C2=O)cc1)c1c(N)n(CC(C)C)c(=O)[nH]c1=O	nt	nt	nt	nt	1	nt	nt
CCc1ccc(/C=N/NC(=O)c2cc(C3CC3)nc3ccc(Br)cc23)s1	-6	-6	5	20	60*	5	40*
CC(=O)c1ccc(S(=O)(=O)N2CCN(c3nc(-c4cccnc4)nc4ccccc34)CC2)cc1	nt	nt	nt	nt	29	nt	nt
COC(=O)c1cc(C(=O)N2CCN(c3ccccc3OC)CC2)cc([N+](=O)[O-])c1	-8	7	0	?	51*	-13	85*
O=C(c1ccccc1)N(CCCl)C(=O)N(CCCl)C(=O)c1ccccc1	nt	nt	nt	nt	-22	nt	nt
OCC[C@H]1C[C@@H](O)[C@H](O)[C@@]2(Cc3ccccc3O2)O1	nt	nt	nt	nt	14	nt	nt
SMILES	STAT3 inh	PPC-1+TRAIL kill	Platelet DG rel	Lipid droplet	H9c2 TAG inh	STAT1 inh	TAG conf
COc1cccc(-c2cc(C(=O)Nc3ccc(N(C)C(C)=O)cc3)c3cc(Br)ccc3n2)c1	nt	nt	0	nt	50*	nt	57*
CC(C)(C)c1ccc(C(=O)N2CCC2(C)C(=O)NCCC#N)cc1 (stereo unspecified)	nt	nt	nt	nt	16	nt	nt
CCOC(=O)N1CCN(C(=S)NC(=O)c2ccc(Br)cc2)CC1	-14	-2	4	3	14	3	nt
COc1ccccc1NC(=O)c1cc(S(=O)(=O)N2CCOCC2)ccc1Cl	2	36	0	0	1	-1	nt
COc1cc2nc(NCCCN3CCN(C)CC3)n3nc(-c4ccccc4)nc3c2cc1OC	15	47	7	12	61*	-2	41*
COC(=O)[C@]1(CC(C)C)N[C@H](c2ccc(-c3cccc(Cl)c3)cc2)[C@@H]2C(=O)N(C)C(=O)[C@@H]21	nt	nt	-3	nt	61*	nt	36
NC(=O)c1ccsc1NC(=O)COC(=O)Cc1ccsc1	6	18	-4	-14	-11	-13	nt
CCC(C)NCC(=O)Nc1ccc(-c2nc3cc(NC(=O)CNC(C)CC)ccc3o2)cc1 (stereo unspecified)	4	15	nt	2	53*	-2	31
CN(C)CCNC=C(C(=O)Nc1ccc(Cl)cc1Cl)C(=O)Nc1ccc(Cl)cc1Cl	4	9	-18	14	102*	1	92*
CNS(=O)(=O)c1ccc(CNC[C@H]2O[C@@H](n3cc(C)c(=O)[nH]c3=O)C[C@@H]2O)cc1	nt	nt	nt	nt	-7	nt	nt
CN(C)CCCn1c(=O)n(CCc2ccccc2)c(=O)c2c3c(sc21)CCCCC3	nt	-12	1	17	55*	nt	50*
CCCS(=O)(=O)NC(=O)C1(C)CCN(C(=O)c2ccc3c(c2)OCO3)C1 (stereo unspecified)	nt	nt	nt	nt	-1	nt	nt
CCN1C(=O)[C@H]2[C@@H](c3ccc(-c4ccccc4)c(OC)c3)N[C@@](CC(C)C)(C(=O)OC)[C@H]2C1=O	nt	nt	nt	nt	57*	nt	40*
Cc1cc(N2CCCCC2)n2ncc(-c3ccc(Cl)cc3)c2n1	-22	9	-2	nt	31	-43	nt
CCOC(=O)CSc1cccc2cccnc12	13	10	6	7	96*	-2	41*
O=C(NN=Cc1ccc2c(c1)CCN2)c1cccs1	nt	nt	nt	nt	1	nt	nt
Cc1cc(C)cc(C(=O)NCC(=O)OCC(=O)N2CCCC2)c1	nt	nt	nt	nt	-5	nt	nt
O=C(Nc1cccc(C(F)(F)F)c1)C1Cc2c(-c3ccccc3)ccnc2O1 (stereo unspecified)	nt	nt	nt	nt	-8	nt	nt
COc1ccc2c(c1)[nH]c1c(=O)n(/N=C/C3C(C)C=C(C)CC3C)c(=O)[nH]c12 (stereo unspecified)	8	nt	-17	8	85*	-4	20
CCc1nnc(NS(=O)(=O)c2ccc(NC(=O)c3ccc([N+](=O)[O-])s3)cc2)s1	nt	nt	nt	nt	67*	nt	8
CCN(CC)c1ccc(C=Nc2ccc(N(C)C)cc2)c(O)c1	15	-1	6	5	5	-33	nt
CN1CCN(CCCN2c3ccccc3Sc3ccc(Cl)cc32)CC1	2	23	-1	-23	17	2	nt
COc1cc(NC(=O)c2cc([N+](=O)[O-])ccc2NC(=O)CN2CCN(c3ccccn3)CC2)cc(OC)c1	nt	nt	3	-12	60*	nt	79*
CC1(C(=O)NS(=O)(=O)c2ccc3c(c2)CCO3)CCN1C(=O)COc1ccc(Cl)cc1 (stereo unspecified)	nt	nt	nt	nt	0	nt	nt
Cc1cccc(-c2ccc3[nH]c4c(c3c2)CCN2C[C@@H]([C@H](C)O)[C@@H](N(C)C(=O)Nc3ccc(F)cc3)C[C@@H]42)c1	nt	nt	nt	nt	50*	nt	48*
Cc1cc(N2CCN(Cc3cn(C)nc3-c3ccccc3F)CC2)cc(C)n1	12	9	-2	-66	74*	4	84*
